Results published in ChEMBL document CHEMBL3232791, “Synthesis and antibacterial evaluation of amino acid-antibiotic conjugates” (2014).

Tests used:
Format in all cases: functional
[1] = tested on: Escherichia coli; experiment: Antibacterial activity against Escherichia coli DH5alpha assessed as growth inhibition at 10 ug/ml after 16 hrs by spectrophotometric method; settings: DH5[alpha], read-out: GI
Procedure, shortened: (§1)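 Growth inhibition read as OD600 on 300 µL culture samples, with untreated control cultures taken as maximum growth. Percent inhibition = (OD600 control − OD600 treated) × 100 / OD600 control. Parent antibiotics and their conjugates were run in parallel at three concentrations per compound, in biological duplicate.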

[2] = tested on: Bacillus subtilis; experiment: Antibacterial activity against Bacillus subtilis 168 assessed as growth inhibition at 20 ug/ml after 16 hrs by spectrophotometric analysis; settings: subsp. subtilis str. 168, 16 h, read-out: GI; procedure, shortened: as §1
[3] = tested on: Staphylococcus aureus; experiment: Antibacterial activity against Staphylococcus aureus RN4220 assessed as growth inhibition at 100 ug/ml after 16 hrs by spectrophotometric analysis; settings: RN4220, 16 h, read-out: GI; procedure, shortened: as §1
[4] = tested on: Staphylococcus aureus; experiment: Antibacterial activity against Staphylococcus aureus RN4220 assessed as growth inhibition at 50 ug/ml after 16 hrs by spectrophotometric analysis; settings: RN4220, 16 h, read-out: GI; procedure, shortened: as §1
[5] = tested on: Bacillus subtilis; experiment: Antibacterial activity against Bacillus subtilis 168 assessed as growth inhibition at 10 ug/ml after 16 hrs by spectrophotometric analysis; settings: subsp. subtilis str. 168, 16 h, read-out: GI; procedure, shortened: as §1
[6] = tested on: Escherichia coli; experiment: Antibacterial activity against Escherichia coli DH5alpha assessed as growth inhibition at 5 ug/ml after 16 hrs by spectrophotometric method; settings: DH5[alpha], read-out: GI; procedure, shortened: as §1
[7] = tested on: Staphylococcus aureus; experiment: Antibacterial activity against Staphylococcus aureus RN4220 assessed as growth inhibition at 200 ug/ml after 16 hrs by spectrophotometric analysis; settings: RN4220, 16 h, read-out: GI; procedure, shortened: as §1
[8] = tested on: Bacillus subtilis; experiment: Antibacterial activity against Bacillus subtilis 168 assessed as growth inhibition at 40 ug/ml after 16 hrs by spectrophotometric analysis; settings: subsp. subtilis str. 168, 16 h, read-out: GI; procedure, shortened: as §1
[9] = tested on: Escherichia coli; experiment: Antibacterial activity against Escherichia coli DH5alpha assessed as growth inhibition at 2.5 ug/ml after 16 hrs by spectrophotometric method; settings: DH5[alpha], read-out: GI; procedure, shortened: as §1
[10] = tested on: Escherichia coli; experiment: Antibacterial activity against Escherichia coli DH5alpha assessed as growth inhibition at 1.5 ug/ml after 16 hrs by spectrophotometric method; settings: DH5[alpha], read-out: GI; procedure, shortened: as §1
[11] = tested on: Staphylococcus aureus; experiment: Antibacterial activity against Staphylococcus aureus RN4220 assessed as growth inhibition at 60 ug/ml after 16 hrs by spectrophotometric analysis; settings: RN4220, 16 h, read-out: GI; procedure, shortened: as §1
[12] = tested on: Pseudomonas aeruginosa; experiment: Antibacterial activity against Pseudomonas aeruginosa PAO1 assessed as growth inhibition at 20 ug/ml after 16 hrs by spectrophotometric analysis; settings: PAO1, 16 h, read-out: GI; procedure, shortened: as §1
[13] = tested on: Staphylococcus aureus; experiment: Antibacterial activity against Staphylococcus aureus RN4220 assessed as growth inhibition at 15 ug/ml after 16 hrs by spectrophotometric analysis; settings: RN4220, 16 h, read-out: GI; procedure, shortened: as §1
[14] = tested on: Pseudomonas aeruginosa; experiment: Antibacterial activity against Pseudomonas aeruginosa PAO1 assessed as growth inhibition at 10 ug/ml after 16 hrs by spectrophotometric analysis; settings: PAO1, 16 h, read-out: GI; procedure, shortened: as §1
[15] = tested on: Bacillus subtilis; experiment: Antibacterial activity against Bacillus subtilis 168 assessed as growth inhibition at 5 ug/ml after 16 hrs by spectrophotometric analysis; settings: subsp. subtilis str. 168, 16 h, read-out: GI; procedure, shortened: as §1
[16] = tested on: Pseudomonas aeruginosa; experiment: Antibacterial activity against Pseudomonas aeruginosa PAO1 assessed as growth inhibition at 40 ug/ml after 16 hrs by spectrophotometric analysis; settings: PAO1, 16 h, read-out: GI; procedure, shortened: as §1
[17] = tested on: Escherichia coli; experiment: Antibacterial activity against Escherichia coli DH5alpha assessed as growth inhibition at 3 ug/ml after 16 hrs by spectrophotometric method; settings: DH5[alpha], read-out: GI; procedure, shortened: as §1
[18] = tested on: Staphylococcus aureus; experiment: Antibacterial activity against Staphylococcus aureus RN4220 assessed as growth inhibition at 30 ug/ml after 16 hrs by spectrophotometric analysis; settings: RN4220, 16 h, read-out: GI; procedure, shortened: as §1
[19] = tested on: Escherichia coli; experiment: Antibacterial activity against Escherichia coli DH5alpha assessed as growth inhibition at 0.75 ug/ml after 16 hrs by spectrophotometric method; settings: DH5[alpha], read-out: GI; procedure, shortened: as §1
[20] = tested on: Staphylococcus aureus; experiment: Antibacterial activity against Staphylococcus aureus RN4220 assessed as growth inhibition at 300 ug/ml after 16 hrs by spectrophotometric analysis; settings: RN4220, 16 h, read-out: GI; procedure, shortened: as §1
[21] = tested on: Escherichia coli; experiment: Antibacterial activity against Escherichia coli DH5alpha assessed as growth inhibition at 100 ug/ml after 16 hrs by spectrophotometric method; settings: DH5[alpha], read-out: GI; procedure, shortened: as §1
[22] = tested on: Staphylococcus aureus; experiment: Antibacterial activity against Staphylococcus aureus RN4220 assessed as growth inhibition at 150 ug/ml after 16 hrs by spectrophotometric analysis; settings: RN4220, 16 h, read-out: GI; procedure, shortened: as §1
[23] = tested on: Staphylococcus aureus; experiment: Antibacterial activity against Staphylococcus aureus RN4220 assessed as growth inhibition at 75 ug/ml after 16 hrs by spectrophotometric analysis; settings: RN4220, 16 h, read-out: GI; procedure, shortened: as §1
[24] = tested on: Escherichia coli; experiment: Antibacterial activity against Escherichia coli DH5alpha assessed as growth inhibition at 75 ug/ml after 16 hrs by spectrophotometric method; settings: DH5[alpha], read-out: GI; procedure, shortened: as §1
[25] = tested on: Escherichia coli; experiment: Antibacterial activity against Escherichia coli DH5alpha assessed as growth inhibition at 50 ug/ml after 16 hrs by spectrophotometric method; settings: DH5[alpha], read-out: GI; procedure, shortened: as §1

| Compound | inhibition of growth at 20 µg/mL [2] [%] | inhibition of growth at 10 µg/mL [5] [%] | inhibition of growth at 1.5 µg/mL [10] [%] | inhibition of growth at 60 µg/mL [11] [%] | inhibition of growth at 20 µg/mL [12] [%] | inhibition of growth at 15 µg/mL [13] [%] | inhibition of growth at 10 µg/mL [14] [%] | inhibition of growth at 5 µg/mL [15] [%] | inhibition of growth at 40 µg/mL [16] [%] | inhibition of growth at 3 µg/mL [17] [%] | inhibition of growth at 30 µg/mL [18] [%] | inhibition of growth at 0.75 µg/mL [19] [%] | inhibition of growth at 300 µg/mL [20] [%] | inhibition of growth at 100 µg/mL [21] [%] | inhibition of growth at 150 µg/mL [22] [%] | inhibition of growth at 75 µg/mL [23] [%] | inhibition of growth at 75 µg/mL [24] [%] | inhibition of growth at 50 µg/mL [25] [%] | also measured |
| --- | --- | --- | --- | --- | --- | --- | --- | --- | --- | --- | --- | --- | --- | --- | --- | --- | --- | --- | --- |
| CCn1cc(C(=O)O)c(=O)c2cnc(N3CCN(C(=O)[C@H](CCCCNC(=O)OCc4ccccc4)NC(=O)OCc4ccccc4)CC3)nc21 | -4.87 | -7.86 |  |  |  |  |  |  |  |  |  |  |  |  |  |  |  |  | inhibition of growth at 10 µg/mL [1]: -6.9%; inhibition of growth at 100 µg/mL [3]: 28.2%; inhibition of growth at 50 µg/mL [4]: -20.2%; inhibition of growth at 5 µg/mL [6]: -9.63%; inhibition of growth at 200 µg/mL [7]: 52.4%; inhibition of growth at 40 µg/mL [8]: 89.9%; inhibition of growth at 2.5 µg/mL [9]: -13.2% |
| CCn1cc(C(=O)O)c(=O)c2cc(F)c(N3CCNCC3)cc21 [NORFLOXACIN] | 92.2 | 91.9 | 72.8 | 81 | 90.5 | 63.9 | 81.1 | 90.7 | 89.1 | 80.8 | 73.5 | 55.3 |  |  |  |  |  |  |  |
| Cc1ncc([N+](=O)[O-])n1CCOC(=O)[C@H](CCCCNC(=O)OCc1ccccc1)NC(=O)OCc1ccccc1 |  |  |  |  |  |  |  |  |  |  |  |  | 68 | 70 | 22.3 | -2.96 | 62.5 | 51.9 |  |
| CCn1cc(C(=O)O)c(=O)c2cc(F)c(N3CCN(C(=O)CNC(=O)OCc4ccccc4)CC3)cc21 | 89.5 | 90.2 | 9.75 | 88.5 | 10.6 | 83.6 | -16.2 | 91.6 | 81.5 | 20.8 | 85.7 | 5.96 |  |  |  |  |  |  |  |
| Cc1ncc([N+](=O)[O-])n1CCO [METRONIDAZOLE] |  |  |  |  |  |  |  |  |  |  |  |  | 16.4 | 15 | -9.9 | -14.3 | 8.2 | 6.64 |  |
| CCn1cc(C(=O)O)c(=O)c2cnc(N3CCN(C(=O)CNC(=O)OCc4ccccc4)CC3)nc21 | -7.68 | 88.2 |  |  |  |  |  |  |  |  |  |  |  |  |  |  |  |  | inhibition of growth at 10 µg/mL [1]: -8.93%; inhibition of growth at 100 µg/mL [3]: 52.2%; inhibition of growth at 50 µg/mL [4]: 32.9%; inhibition of growth at 5 µg/mL [6]: -11.1%; inhibition of growth at 200 µg/mL [7]: 57.4%; inhibition of growth at 40 µg/mL [8]: 91.7%; inhibition of growth at 2.5 µg/mL [9]: -13.4% |
| Cc1ncc([N+](=O)[O-])n1CCOC(=O)[C@H](C)NC(=O)OCc1ccccc1 |  |  |  |  |  |  |  |  |  |  |  |  | 45.9 | 8.28 | 22.5 | 8.86 | 3.79 | 2.22 |  |
| CCn1cc(C(=O)O)c(=O)c2cc(F)c(N3CCN(C(=O)[C@H](Cc4ccccc4)NC(=O)OCc4ccccc4)CC3)cc21 | 90.1 | 61.1 | 3.79 | 92.7 | -18.6 | 12 | -28 | 49.1 | 5.69 | 0.54 | 89.6 | -0.95 |  |  |  |  |  |  |  |
| Cc1ncc([N+](=O)[O-])n1CCOC(=O)CNC(=O)OCc1ccccc1 |  |  |  |  |  |  |  |  |  |  |  |  | 23.6 | 6.59 | 23.5 | 0.33 | 1.61 | 8.23 |  |
